Calls of active or inactive are those of the source. No rule for the calls is given here.

Data set [1] has as its system Respiratory syncytial virus. Briefly: Antiviral activity against Respiratory syncytial virus A2 infected in Vero-76 cells after 5 days by plaque reduction assay. The class given is functional, organism-based. Conditions: human respiratory syncytial virus, A2, Vero 76, 120 h.
For data set [2], the system named is Poliovirus 1. Briefly: Antiviral activity against Human poliovirus 1 strain Sabin after 2 days by plaque reduction assay. The class given is functional. Conditions: Enterovirus C, 48 h. In general terms: In a plaque reduction assay, fewer plaques than in the control indicate reduced infectivity or spread.
In data set [3] the test system is Vesicular stomatitis virus. As to the kind of experiment: Antiviral activity against Vesicular stomatitis virus after 2 days by plaque reduction assay. The class given is functional, organism-based.
Data set [4] is described as follows: Cytotoxicity against MDBK cells after 48 to 96 hrs by MTT assay. It is filed as cell-based, Bos taurus. Conditions: cattle, mdbk. In outline:
(§1)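 Mock-infected cells in maintenance medium, MDBK at 6 × 10^5 and BHK at 1 × 10^6 cells/mL initial density, with or without serial compound dilutions. Run in parallel with antiviral assays. Viability by MTT after 48–96 h at 37 °C, 5% CO2. CC50 = concentration reducing viability 50%.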

For data set [5], the system named is Coxsackievirus B2. As to the kind of experiment: Antiviral activity against Coxsackie virus type B2 virus infected in african green monkey Vero-76 cells after 3 days by plaque reduction assay. The class given is functional, organism-based. The note with it: Enterovirus B, Vero 76, 72 h. In outline:
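Vero 76 cells seeded at 2 × 10^5 cells/well, grown overnight to confluence at 37 °C in 5% CO2, then infected at 50–100 PFU/well. Unadsorbed virus removed. Overlay of DMEM with 1% inactivated FCS and 0.75% methylcellulose, with or without serial compound dilutions. After 3 days at 37 °C, fixed and stained with crystal violet in PBS/50% ethanol; plaques counted. EC50 is the concentration reducing plaque number by 50%.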

Data set [6] relates to Mammalian orthoreovirus 1. As to the kind of experiment: Antiviral activity against Reovirus-1 infected in BHK-21 cells assessed as inhibition of virus-induced cytopathicity after 3 to 4 days by MTT assay. Conditions: Mammalian orthoreovirus 1, BHK-21. The class given is functional, organism-based. An outline of the steps: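 BHK-21 cells seeded at 5 × 10^4 cells/well, grown overnight to confluent monolayers at 37 °C in 5% CO2, then infected at m.o.i. 0.01 in serum-free medium. One hour later, MEM Earle's with 1% final inactivated FCS added, with or without serial compound dilutions. Viability read by MTT after 3–4 days at 37 °C. EC50 is the concentration giving 50% protection from cytopathogenicity.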
(Protection from cytopathic effect is a common read-out in antiviral testing.)

The subject of data set [7] is Yellow fever virus. Briefly: Antiviral activity against Yellow fever virus infected in BHK-21 cells assessed as inhibition of virus-induced cytopathicity after 3 to 4 days by MTT assay. The class given is functional, organism-based.
Data set [8] deals with Vaccinia virus. Briefly: Antiviral activity against Vaccinia virus after 3 days by plaque reduction assay. It is filed as functional, organism-based. The note with it: Orthopoxvirus vaccinia.
Data set [9] has as its system MT4. Briefly: Cytotoxicity against human MT4 cells after 96 hrs by MTT assay. The class given is cell-based. Conditions: mt4, 96 h. In outline: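 Exponentially growing mock-infected MT-4 seeded at 1 × 10^5 cells/mL in RPMI-1640 with 10% FCS, penicillin and streptomycin. Incubated with or without serial compound dilutions at 37 °C, 5% CO2. Viability by MTT after 96 h. CC50 = concentration reducing viability 50%.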
(In general: Tetrazolium dyes change colour on reduction, which living cells bring about.)

Data set [10] relates to Vero. Briefly: Cytotoxicity against african green monkey Vero 76 cells by crystal violet staining. The note with it: chlorocebus sabaeus, vero. The class given is cell-based. In outline:
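Mock-infected Vero 76 seeded at 4 × 10^5 cells/mL, run in parallel with plaque assays, with or without serial compound dilutions. Cell number of monolayers determined by crystal violet staining. CC50 = concentration reducing viable cell number 50%.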

Data set [11] has as its system Human immunodeficiency virus 1. Briefly: Antiviral activity against HIV1 infected in human MT4 cells assessed as inhibition of virus-induced cytopathicity after 4 days by MTT assay. It is filed as functional, organism-based.
A short description of data set [12]: Cytotoxicity against hamster BHK21 cells assessed as reduction in cell viability after 48 to 96 hrs by MTT assay. The class given is cell-based, Mesocricetus auratus, BHK-21. Conditions: bhk-21. In outline:
as §1

The subject of data set [13] is Human alphaherpesvirus 1. Briefly: Antiviral activity against HSV1 infected in Vero-76 cells after 3 days by plaque reduction assay. The class given is functional, organism-based. The note with it: Human alphaherpesvirus 1, Vero 76, 72 h.

Consider `Clc1ccc(/N=N/N2CCCC2)cc1`, for which the concentration giving a half-maximal response (EC50) – broadly, the concentration giving half of the maximal effect – in data set [1] was more than 100 µM; in data set [2], 42 µM; in data set [5], more than 100 µM; in data set [6], more than 100 µM; in data set [7], more than 100 µM; in data set [13], more than 100 µM. Moreover, the outcome in [3] and in data set [8] was inactive. The CC50 in [4], in data set [9], in data set [10] and in [12] was more than 100 µM throughout. Also, in [11], the inhibition result is “inactive”.

As for `O=[N+]([O-])c1cccc(/N=N/N2CCCCC2)c1`, the EC50 in data set [1] was more than 83 µM; in data set [2], more than 83 µM; in data set [5] it was more than 83 µM; in data set [6], more than 100 µM; in [7], more than 100 µM; in [13], more than 83 µM. Also, the outcome in data set [3] and in data set [8] was inactive. Moreover, the cytotoxic concentration (CC50) – broadly, the concentration that lowers cell viability or growth by half – in [4] is more than 100 µM; in data set [9] it was more than 100 µM; in data set [10] it was 83 µM; in data set [12], more than 100 µM. For the same compound, the inhibition entry in data set [11] was “inactive”.

With `O=c1cccc2n1CC1CC2CN(/N=N/c2ccc(Cl)cc2)C1` (stereo unspecified), the EC50 is more than 55 µM in [1]; more than 55 µM in data set [2]; more than 55 µM in [5]; more than 85 µM in [6]; more than 85 µM in data set [7]; more than 55 µM in data set [13]. Also, the result in data set [3] and in data set [8] was inactive. The CC50 in [4] was 97 µM; in data set [9], 46 µM; in data set [10], 55 µM; in data set [12] it was 85 µM. In data set [11], the inhibition entry is “inactive”.

As to `Brc1cccc(/N=N/N2CCCC2)c1`, the 50% effective concentration (EC50) in [1], in [2], in data set [5], in [6], in [7] and in data set [13] was more than 100 µM each time. In addition, the result in data set [3] and in data set [8] was inactive. Further, the CC50 in data set [4] is more than 100 µM; in [9], more than 100 µM; in data set [10] it was not below 100 µM; in [12], more than 100 µM. Besides, the inhibition result in data set [11] was “inactive”.

For the compound `CN1CCN(/N=N/c2ccccc2)CC1`, the EC50 in data set [1] is more than 45 µM; in data set [2], more than 45 µM; in [5], 14 µM; in data set [6], more than 70 µM; in [7], more than 70 µM; in [13], more than 45 µM. The outcome in data set [3] and in data set [8] was inactive. Moreover, the cytotoxic concentration (CC50) was more than 100 µM in data set [4], 65 µM in data set [9], 45 µM in [10] and 70 µM in [12]. The inhibition entry in [11] is “inactive”.

As for `Clc1ccc(/N=N/N2CCCC2)cc1Cl`, the 50% effective concentration (EC50) in [1] was 20 µM; in data set [2], 25 µM; in [5], more than 58 µM; in data set [6], more than 50 µM; in [7], more than 50 µM; in data set [13], more than 58 µM. The result in [3] and in data set [8] was inactive. Moreover, the cytotoxic concentration (CC50) in data set [4] turned out to be 70 µM; in data set [9], 75 µM; in data set [10] it was 58 µM; in data set [12], 50 µM. The inhibition result in data set [11] is “inactive”.

Regarding `Fc1ccc(F)c(/N=N/N2CCCC2)c1`, the 50% effective concentration (EC50) in [1] is more than 100 µM; in data set [2], 44 µM; in data set [5], 35 µM; in data set [6], more than 100 µM; in data set [7] it was more than 100 µM; in [13] it was more than 100 µM. In addition, the result in [3] and in [8] was inactive. Besides, the cytotoxic concentration (CC50) in data set [4], in data set [9], in [10] and in data set [12] was more than 100 µM in each case. For the same compound, the inhibition entry in data set [11] is “inactive”.

The values are drawn from ChEMBL document CHEMBL1154067, “Antiviral and cytotoxic activities of aminoarylazo compounds and aryltriazene derivatives” (Bioorg Med Chem, 2009).
